Experimental data reported in ChEMBL document CHEMBL1275561, “In vitro activities of doripenem, a new broad-spectrum carbapenem, against recently collected clinical anaerobic isolates, with emphasis on the Bacteroides fragilis group” (2008).
Values joined by “and” are separate entries in the source; they are usually repeats but may differ in a detail not shown here. Equal entries are not always repeated.

Columns and labels:
Type in all cases: functional
[1] = test system: Finegoldia magna; assay: Antimicrobial activity against Finegoldia magna by agar dilution method in presence of beta-lactamase inhibitor Sulbactam
Procedure, shortened: (§1)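 Gram-positive anaerobes were tested by CLSI agar dilution on brucella agar enriched with 5% lysed defibrinated sheep blood and 1 μg/ml vitamin K1. Inoculum was log-phase growth at 0.5 McFarland, about 10^5 CFU/spot by replicator. Incubation was anaerobic, 37°C, 48 h. MIC was the lowest concentration with a marked growth change versus the drug-free plate. Eubacterium lentum ATCC 43055 was the control, and tests were repeated if it fell outside the CLSI range.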

[2] = test system: Cutibacterium acnes; assay: Antimicrobial activity against Propionibacterium acnes by agar dilution method in presence of beta-lactamase inhibitor Sulbactam
Procedure, shortened: (§2)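 Log-phase isolates were adjusted to 0.5 McFarland, and about 10^5 CFU/spot was delivered by Steers replicator. Plates were incubated anaerobically at 37°C for 48 h. MIC was the lowest concentration giving a marked growth change versus the control plate. Eubacterium lentum ATCC 43055 was the QC strain, with repeats when out of range.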

[3] = test system: Parabacteroides distasonis; assay: Antimicrobial activity against Bacteroides distasonis assessed as resistant isolates by agar dilution method
Procedure, shortened: (§3)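 CLSI agar dilution on enriched brucella agar (5% lysed defibrinated sheep blood, 1 μg/ml vitamin K1), plates made on test day. Log-phase inocula adjusted to 0.5 McFarland; about 10^5 CFU/spot by Steers replicator. Incubated anaerobically at 37°C for 48 h. MIC was the lowest concentration giving a marked change in growth versus the drug-free control plate. Resistance rates used CLSI anaerobe breakpoints. Controls were B. fragilis ATCC 25285 and B. thetaiotaomicron ATCC 29741.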

[4] = test system: Bacteroides nordii; assay: Antimicrobial activity against Bacteroides nordii assessed as resistant isolates by agar dilution method; procedure, shortened: as §3
[5] = test system: Finegoldia magna; assay: Antimicrobial activity against Finegoldia magna assessed as resistant isolates by agar dilution method
Procedure, shortened: (§4)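 Agar dilution following CLSI on brucella agar with 5% lysed defibrinated sheep blood and 1 μg/ml vitamin K1, plates made on test day. Log-phase cells at 0.5 McFarland, about 10^5 CFU/spot by Steers replicator, 48 h anaerobic at 37°C. MIC read as the lowest concentration causing a marked growth change versus control. Resistance counted by CLSI anaerobe breakpoints. Eubacterium lentum ATCC 43055 served as control.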

[6] = test system: Bacteroides caccae; assay: Antimicrobial activity against Bacteroides caccae assessed as resistant isolates by agar dilution method; procedure, shortened: as §3
[7] = test system: Cutibacterium acnes; assay: Antimicrobial activity against Propionibacterium acnes assessed as resistant isolates by agar dilution method; procedure, shortened: as §4
[8] = test system: Bacteroides fragilis; assay: Antimicrobial activity against Bacteroides fragilis assessed as resistant isolates by agar dilution method; procedure, shortened: as §3
[9] = test system: Parabacteroides merdae; assay: Antimicrobial activity against Bacteroides merdae assessed as resistant isolates by agar dilution method; procedure, shortened: as §3
[10] = test system: Peptoniphilus asaccharolyticus; assay: Antimicrobial activity against Peptoniphilus asaccharolyticus assessed as resistant isolates by agar dilution method; conditions: pooled result: one value given for 4 cell lines, strains, targets or settings; procedure, shortened: as §4
[11] = test system: Phocaeicola vulgatus; assay: Antimicrobial activity against Bacteroides vulgatus assessed as resistant isolates by agar dilution method; procedure, shortened: as §3
[12] = test system: Bacteroides eggerthii; assay: Antimicrobial activity against Bacteroides eggerthii assessed as resistant isolates by agar dilution method; procedure, shortened: as §3
[13] = test system: Clostridioides difficile; assay: Antimicrobial activity against Clostridium difficile by agar dilution method in presence of beta-lactamase inhibitor Sulbactam
Procedure, shortened: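 MICs by CLSI agar dilution on enriched brucella agar (5% lysed defibrinated sheep blood, 1 μg/ml vitamin K1). Log-phase inoculum at 0.5 McFarland, about 10^5 CFU/spot by replicator. Plates held anaerobically at 37°C for 48 h. Endpoint was the lowest concentration giving a marked change in growth against the control plate. Eubacterium lentum ATCC 43055 was the control.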

[14] = test system: [Clostridium] innocuum; assay: Antimicrobial activity against Clostridium innocuum assessed as resistant isolates by agar dilution method; conditions: pooled result: one value given for 4 cell lines, strains, targets or settings
[15] = test system: Bacteroides thetaiotaomicron; assay: Antimicrobial activity against Bacteroides thetaiotaomicron assessed as resistant isolates by agar dilution method; procedure, shortened: as §3
[16] = test system: Propionibacterium; assay: Antimicrobial activity against Propionibacterium sp. assessed as resistant isolates by agar dilution method; procedure, shortened: as §4
[17] = test system: Bacteroides uniformis; assay: Antimicrobial activity against Bacteroides uniformis assessed as resistant isolates by agar dilution method; procedure, shortened: as §3
[18] = test system: Bacteroides ovatus; assay: Antimicrobial activity against Bacteroides ovatus assessed as resistant isolates by agar dilution method; procedure, shortened: as §3
[19] = test system: Parvimonas micra; assay: Antimicrobial activity against Micromonas micros by agar dilution method in presence of beta-lactamase inhibitor Tazobactam; procedure, shortened: as §1
[20] = test system: Finegoldia magna; assay: Antimicrobial activity against Finegoldia magna by agar dilution method in presence of beta-lactamase inhibitor Tazobactam; procedure, shortened: as §1
[21] = test system: Peptoniphilus asaccharolyticus; assay: Antimicrobial activity against Peptoniphilus asaccharolyticus by agar dilution method in presence of beta-lactamase inhibitor Tazobactam; procedure, shortened: as §1
[22] = test system: Cutibacterium acnes; assay: Antimicrobial activity against Propionibacterium acnes by agar dilution method in presence of beta-lactamase inhibitor Tazobactam; procedure, shortened: as §2
[23] = test system: Peptostreptococcus sp.; assay: Antimicrobial activity against Peptostreptococcus sp. by agar dilution method in presence of beta-lactamase inhibitor Tazobactam; procedure, shortened: as §2
[24] = test system: Propionibacterium; assay: Antimicrobial activity against Propionibacterium sp. by agar dilution method in presence of beta-lactamase inhibitor Tazobactam; procedure, shortened: as §2
[25] = test system: Anaerococcus prevotii; assay: Antimicrobial activity against Anaerococcus prevotii by agar dilution method in presence of beta-lactamase inhibitor Tazobactam; procedure, shortened: as §1
[26] = test system: Clostridioides difficile; assay: Antimicrobial activity against Clostridium difficile by agar dilution method in presence of beta-lactamase inhibitor Tazobactam; procedure, shortened: as §1
[27] = Finegoldia magna, read-out: MIC
[28] = Cutibacterium acnes, read-out: MIC

SMILES | Activity [3] [%] | Activity [4] [%] | Activity [5] [%] | Activity [6] [%] | Activity [7] [%] | Activity [8] [%] | Activity [9] [%] | Activity [10] [%] | Activity [11] [%] | Activity [12] [%] | Activity [14] [%] | Activity [15] [%] | Activity [16] [%] | Activity [17] [%] | Activity [18] [%] | also measured
CC1(C)S[C@@H]2[C@H](NC(=O)[C@H](N)c3ccccc3)C(=O)N2[C@H]1C(=O)O [AMPICILLIN] | 6.7 | 0 | 0 | 0 | 0 | 4.5 | 0 | 0 | 0 | 0 | 5.6 | 3.8 | 0 | 0 | 11.4 | MIC [1]: 2 µg/mL; MIC [1, 27]: 2 µg/mL; MIC [2]: 0.25 µg/mL and 0.5 µg/mL; MIC [2, 28]: 0.25 µg/mL; MIC [13]: 4 µg/mL
CCN1CCN(C(=O)N[C@@H](C(=O)N[C@@H]2C(=O)N3[C@@H]2SC(C)(C)[C@@H]3C(=O)O)c2ccccc2)C(=O)C1=O [PIPERACILLIN] | 0 | 0 | 0 | 0 | 0 | 1 | 0 | 0 | 0 | 0 | 5.6 | 1.3 | 0 | 0 | 0 | MIC [19]: 0.5 µg/mL; MIC ([19]; Parvimonas micra, read-out: MIC): 0.5 µg/mL; MIC [20]: 0.5 µg/mL; MIC [20, 27]: 0.5 µg/mL; MIC [21]: 0.5 µg/mL; MIC ([21]; Peptoniphilus asaccharolyticus, read-out: MIC): 0.5 µg/mL; MIC [22]: 0.25 µg/mL and 0.5 µg/mL; MIC [22, 28]: 0.25 µg/mL; MIC [23]: 0.5 µg/mL; MIC ([23]; Peptostreptococcus sp., read-out: MIC): 0.5 µg/mL; MIC [24]: 0.25 µg/mL and 0.5 µg/mL; MIC ([24]; Propionibacterium, read-out: MIC): 0.25 µg/mL; MIC [25]: 0.5 µg/mL; MIC ([25]; Anaerococcus prevotii, read-out: MIC): 0.5 µg/mL; MIC [26]: 2 µg/mL
